Source: PubChem
V-ATPase pH – regulators of yeast V-ATPase proton pumping, primary screen, pHLuorin cytosolic pH fluorescence. actives 0.37% (n = 350,000). response, % at 10 µM. S. cerevisiae; in the data active = response mostly above about 7.3%, no sharp cut-off; inactive = mostly below about 5.4%; note: actives read high
ABCB6 inh 2 – ABCB6 transporter inhibitors, primary screen, K562-ABCB6 cells, flow cytometry, MLPCN library | AID 602162, 2011 | K562-ABCB6 porphyrin accumulation, 1 h; hits give low values | actives 0.19% (n = 360,000) | ATP-binding cassette sub-family B member 6 (Homo sapiens), Q9NP58 | fluorescence ratio to DMSO, % at 10 µM;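 active = fluorescence ratio to DMSO below 75%, the collection mean minus 3 SD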;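 note: signal is porphyrin accumulated inside mitochondria; 100% equals median channel fluorescence of DMSO control wells; lower ratio means ABCB6 inhibition with less porphyrin fluorescence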
Dynein transport – inhibitors of GR-EGFP nuclear translocation, primary screen, dynein cargo transport inhibitor project, imaging, high-content, 3617.4 mouse cells | actives 0.47% (n = 220,000) | z-score, hits read low | test concentration mostly 20 µM; stimulated with dexamethasone, 1 µM; hits give low values;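 active = plate z-score of nuclear minus cytoplasmic receptor signal below a set negative limit, without overly bright fluorescence or cell loss, cut at about -3.5 in these data, passing the limit was not always enough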;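 note: z-score of nuclear minus cytoplasmic ring GR-EGFP intensity difference per well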
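Buffer or medium: tet-free medium with charcoal-stripped serum / Also added: dexamethasone agonist, 1.0 µM final, for 30 min / Timing: induction 48 h, compound 1 h, agonist 30 min / Measured by: high-content fluorescence imaging after fixation / Read-out: nuclear-to-cytoplasmic GR-EGFP distribution per well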
KCC2 mod – KCC2 cotransporter modulators, thallium flux, primary screen, cell-based, HEK293 KCC2, FluoZin-2 fluorescence, MLSMR; AID 1456, 2008; Solute carrier family 12 member 5 (Homo sapiens), Q9H2X9; actives 2.2% (n = 190,000); KCC2 cells, thallium flux FluoZin-2 fluorescence; B-score of Tl+ flux slope (higher = more flux/activation; lower = inhibition) at 10 µM;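 active = thallium flux slope and its plate-corrected score both differing from the plate sample mean at a set confidence after two filtering rounds, in either direction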;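 note: slope of fluorescence scaled to starting intensity during 10 to 20 s after thallium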
Target sequence (Q9H2X9 whole entry, looked up): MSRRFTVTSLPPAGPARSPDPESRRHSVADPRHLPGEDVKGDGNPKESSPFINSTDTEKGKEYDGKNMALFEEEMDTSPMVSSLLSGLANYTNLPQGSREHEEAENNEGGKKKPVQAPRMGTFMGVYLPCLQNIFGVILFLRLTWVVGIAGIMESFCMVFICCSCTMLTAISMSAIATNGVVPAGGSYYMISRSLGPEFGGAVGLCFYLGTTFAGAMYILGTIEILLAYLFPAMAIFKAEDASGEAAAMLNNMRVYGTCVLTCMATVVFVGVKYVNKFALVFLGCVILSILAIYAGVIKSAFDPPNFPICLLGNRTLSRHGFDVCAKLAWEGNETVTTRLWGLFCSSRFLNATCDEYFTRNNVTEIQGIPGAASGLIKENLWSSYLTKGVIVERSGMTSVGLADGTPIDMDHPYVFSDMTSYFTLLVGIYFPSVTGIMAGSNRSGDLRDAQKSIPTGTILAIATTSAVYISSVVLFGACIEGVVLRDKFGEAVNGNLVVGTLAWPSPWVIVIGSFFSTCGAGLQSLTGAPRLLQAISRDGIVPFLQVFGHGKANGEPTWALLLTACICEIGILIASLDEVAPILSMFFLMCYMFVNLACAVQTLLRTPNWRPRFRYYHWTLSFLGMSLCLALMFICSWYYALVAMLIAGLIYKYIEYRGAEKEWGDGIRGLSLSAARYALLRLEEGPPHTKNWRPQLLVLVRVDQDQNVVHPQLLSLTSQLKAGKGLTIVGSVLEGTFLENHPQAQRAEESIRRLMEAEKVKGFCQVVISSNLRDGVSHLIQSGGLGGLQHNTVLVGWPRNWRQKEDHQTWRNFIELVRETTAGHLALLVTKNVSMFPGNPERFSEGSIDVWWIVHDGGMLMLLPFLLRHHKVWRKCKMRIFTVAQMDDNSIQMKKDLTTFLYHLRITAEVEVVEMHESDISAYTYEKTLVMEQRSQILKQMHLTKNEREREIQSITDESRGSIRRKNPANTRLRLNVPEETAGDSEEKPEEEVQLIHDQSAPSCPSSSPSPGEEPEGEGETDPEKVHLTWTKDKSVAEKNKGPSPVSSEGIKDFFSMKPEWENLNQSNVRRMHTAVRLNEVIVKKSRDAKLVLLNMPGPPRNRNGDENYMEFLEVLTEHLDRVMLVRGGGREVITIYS
pCIP destab – p/CIP-EGFP fusion destabilizers, primary screen, fluorescence, F442A cells. Q05BA5. 16 h. decrease of EGFP signal, % at 10 µM. actives 0.01% (n = 290,000). AID 1984, 2009;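 active = EGFP signal decrease of at least 30% at 10 µM or well 3 SD below plate mean, unless failing retest; inactive = the rest, including hits failing retest or dose response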
Dynein confirm – dynein cargo transport inhibitors, GR-EGFP translocation, confirmation, imaging, high-content imaging, GR-EGFP cells; shares compounds with Dynein transport; 3617.4 GR-EGFP nuclear translocation imaging, dexamethasone-induced; calls only at 20 µM; actives 69% (n = 1,000);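 active = inhibition of receptor movement into the nucleus at or above a set limit in both runs, with normal cell brightness and cell count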;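 note: dexamethasone at 1 µM final in well for 30 min; nuclear minus cytoplasmic GR-EGFP mean intensity difference in channel 2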
Active calls of the source: *; i = inactive; / = not tested or not shown; + = active, no number. The sample as a whole holds a higher share of hits than the screen did.

SMILES | V-ATPase pH | ABCB6 inh 2 | Dynein transport | KCC2 mod | pCIP destab | Dynein confirm
O=C(NNC(=O)c1ccccc1Cl)c1ccc(-n2cncn2)c([N+](=O)[O-])c1 | -0.2 | 96.0 | / | / | / | /
CC(c1ccccc1)N1CCN(C(=O)CCl)CC1 (stereo not drawn) | 0.9 | 102.0 | -4.94* | -0.0866 | -9.0 | i
N#Cc1c(N)n[nH]c1-c1cc2c([nH]1)CCCC2 | 1.5 | 97.0 | -0.963 | 0.022 | 5.1 | /
O=[N+]([O-])c1ccc(N/N=C/c2ccc[nH]2)cc1 | 0.5 | 111.0 | -10.6 | -1.74 | -32.0 | +
CCOC(=O)/C=C/C(=O)Nc1ccccc1-c1ccccc1NC(=O)/C=C/C(=O)OCC | 3.0 | 98.0 | -4.13* | 0.221 | -3.8 | +
c1ccc(-c2ccc(-c3nccc4ccccc34)[nH]2)cc1 | / | / | -4.56 | -1.19 | -14.4 | i
CCOC(=O)C1=C(CSc2nc(-c3ccncc3)ccc2C#N)OC(N)=C(C#N)C1c1ccc(OC)cc1 (stereo not drawn) | -4.5 | 136.0 | -5.83 | -2.47 | -44.2 | i
N#CC1C(=O)NC(=O)C(C#N)C12CCCC2 (stereo not drawn) | / | 98.0 | / | / | / | /
Cc1ccccc1C(=O)NC(=S)Nc1ccc(S(=O)(=O)N2CCN(C)CC2)cc1 | 0.7 | 98.0 | -0.335 | 0.476 | -19.7 | /
COc1cc2c(cc1OC)C(SC)=NC1(CCCC1)C2 | -4.8 | 107.0 | -3.56* | -0.196 | 7.6 | +
CCOc1ccccc1NC(=O)c1ccc2ccccc2c1 | 0.3 | 96.0 | / | / | -11.4 | /
COC(=O)c1cc(NC(=O)c2ccccc2)c(=O)oc1/C=C/Nc1ccc(Oc2ccccc2)cc1 | 1.9 | i | -7.61 | i | -799.0 | i
N/C(=N\OC(=O)Cc1ccccc1)c1cccc(Br)c1 | -2.1 | 99.0 | -0.0442 | -1.47 | 1.4 | /
O=C(Nc1cccc(C(F)(F)F)c1)C1Cc2c(-c3ccco3)ccnc2O1 (stereo not drawn) | / | 97.0 | / | / | / | /
CNC(=O)C12N=CNN=C1N(C)C(=O)N2C (stereo not drawn) | -4.5 | 98.0 | -0.471 | / | 0.6 | /
Cc1ccc(-c2nc3cnccn3c2Nc2ccccc2)o1 | 0.3 | 100.0 | -3.85* | -0.464 | -0.9 | i
CC1(Cc2ccc(Cl)cc2)C(=O)Nc2c(Cl)cccc21 (stereo not drawn) | / | 96.0 | / | / | / | /
COc1cc(OC)cc(C(=O)NNC(=O)C(=O)Nc2cc(OC)c(Cl)cc2OC)c1 | 3.7 | 89.0 | / | / | -16.9 | /
COc1ccc(/C=C/C(=O)CC(O)(c2ccccc2)C(F)(F)F)cc1 (stereo not drawn) | -0.1 | 99.0 | -3.84* | 0.0876 | 1.9 | +
Cc1cccc2cc3c(N)c(C(=O)N4CCc5ccccc54)sc3nc12 | -0.1 | i | -11.2 | 0.193 | 1.7 | i
O=C(Cn1cnc2c(nnn2-c2ccccc2)c1=O)N1CCCc2ccccc21 | -1.7 | 93.0 | 0.43 | -0.572 | 4.3 | /
COc1ccc(-c2cc(C(F)(F)F)nc(S(=O)(=O)CCCC(=O)Nc3cccc(O)c3)n2)cc1OC | / | 99.0 | -5.65* | -0.173 | 2.0 | +
Cc1ccc(S(=O)(=O)NC2OC(=O)C(Cl)=C2Cl)cc1 (stereo not drawn) | -4.2 | 94.0 | -3.64* | 0.615 | -1.8 | i
CC(C)COc1cc(=O)[nH]c(SCC(C)C)n1 | -3.5 | 96.0 | -4.23* | 0.152 | -2.8 | i
CC(C)(C)c1ccc(C(=O)CC(Sc2ccc(Cl)cc2)C(=O)O)cc1 (stereo not drawn) | 2.9 | 99.0 | -4.65* | -1.27 | -15.2 | +
COCCCNC(=O)c1ccccc1Oc1ccccc1 | -1.2 | 99.0 | 0.0144 | 0.777 | -6.3 | /
O=S(=O)(c1cnc(Cl)c(Br)c1)N1CCc2ccccc21 | 0.3 | 100.0 | -4.7* | 0.595 | -13.4 | +
O=C(OCn1ncc(Br)c(Br)c1=O)c1ccc(F)cc1 | 2.3 | 83.0 | -5.1* | -4.68* | -12.8 | +
CCOC(=O)CNC(=O)Cc1ccc(Cl)cc1 | -0.1 | 98.0 | -0.369 | -0.0386 | 0.2 | /
